Each structure is given as a SMILES string.

Assay type in all cases: functional
Assay [1] concerns Meloidogyne incognita. In words: Nematicidal activity against Meloidogyne incognita assessed as larval mortality at 1% drug concentration after 48 hrs. In short, it runs like this: (§1)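 Larvae were held in Petri dishes with test solutions diluted from stock to 1.0%, alongside a furadan standard and a distilled water control, at 28 ± 2 °C for up to 72 h. Each treatment was replicated twice. At 24, 48 and 72 h, one dish per treatment was scored for mortality under a stereomicroscope. Immobility was confirmed as irreversible by transfer to distilled water. Percent mortality was averaged over three replicates.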

For assay [2], the system named is Meloidogyne incognita. In words: Nematicidal activity against Meloidogyne incognita assessed as larval mortality at 1% drug concentration after 24 hrs. In short, it runs like this: as §1
In assay [3] the test system is Meloidogyne incognita. In words: Nematicidal activity against Meloidogyne incognita assessed as larval mortality at 1% drug concentration after 72 hrs. The method, boiled down:
as §1

As for `COc1ccc(-c2cc(=O)c3c(O)c(OC)c(O[C@@H]4O[C@H](COC(C)=O)[C@@H](O)[C@H](O)[C@H]4O)cc3o2)cc1` [LANTANONE], the Activity is on record as 95% in the assay on Meloidogyne incognita [1], 90% with Meloidogyne incognita [2] and 95% in the assay with Meloidogyne incognita [3].
Regarding `CC(=O)O[C@@H]1C[C@@H](C)[C@H](C)[C@H]2C3=CC[C@@H]4[C@]56CC[C@@](O)(OC5)C(C)(C)C6CC[C@@]4(C)[C@]3(C)CC[C@]21C(=O)O` (some centres not stated) [CAMARINIC ACID], the Activity in the assay on Meloidogyne incognita [1], in the assay with Meloidogyne incognita [2] and with Meloidogyne incognita [3] was 100% throughout.
As for `CNC(=O)Oc1cccc2c1OC(C)(C)C2` [CARBOFURAN], the Activity in the assay with Meloidogyne incognita [1], in the assay on Meloidogyne incognita [2] and in the assay with Meloidogyne incognita [3] was 100% throughout.
With `COc1ccc(-c2cc(=O)c3c(O)c(OC)c(O[C@@H]4O[C@H](CO)[C@@H](O)[C@H](O)[C@H]4O)cc3o2)cc1` [LINAROSIDE], the Activity was 90% in the assay with Meloidogyne incognita [1], 85% in the assay with Meloidogyne incognita [2] and 90% in the assay on Meloidogyne incognita [3].

The values above are taken from ChEMBL document CHEMBL1142624, “Nematicidal constituents of the aerial parts of Lantana camara” (2000).
